# Paper PMC11410293 (Journal of hepatology, 2022)
# What was measured:
# PDX283 tumors [1] = test: pharmacodynamics in PDX283 tumors; type: in vivo, NOD/SCID mice; conditions: CA3-treated mice, qRT-PCR
# PDX283 tumors [2] = test: PDX283 xenograft tumor growth; type: in vivo, NOD/SCID mice; conditions: 1 mg/kg/mouse intraperitoneal 3 times per week for 3 weeks
# Method in brief: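 Female NOD/SCID mice aged 6–8 weeks carried flank implants of the human CCA tumor. Dosing began once tumors were palpable (>25 mm³). Tumor growth was followed.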
# [3] = tested on: CCA patient-derived xenografts; conditions: cited from earlier work
# cells from PDX283 = test: viability of cells isolated from PDX283 tumor, in vitro; type: cell-based, human; conditions: concentrations up to 16 μM
# HuCCT-1 reporter cells = test: luminescent reporter of TEAD-dependent transcription; type: cell-based
compound,measurement,setting,value
O=S(=O)(c1ccc2c(c1)C(=NO)c1cc(S(=O)(=O)N3CCCCC3)ccc1-2)N1CCCCC1 [CA3],YAP target gene expression in tumors,PDX283 tumors [1],Inhibition
same,growth of PDX283 tumors,PDX283 tumors [2],significantly decreased
Cc1nc(Nc2ncc(C(=O)Nc3c(C)cccc3Cl)s2)cc(N2CCN(CCO)CC2)n1 [dasatinib],in vivo growth of CCA patient-derived xenografts,[3],inhibited
CCN1C(=O)N(c2c(F)c(OC)cc(OC)c2F)Cc2cnc3[nH]c(CN4CCOCC4)cc3c21 [pemigatinib],sensitivity of PDX283 cells,cells from PDX283,resistance
Verteporfin,global TEAD-dependent transcription,HuCCT-1 reporter cells,decreased
